Data as given in ChEMBL document CHEMBL5032505, “Design, Synthesis, and Activity Evaluation of Stereoconfigured Tartarate Derivatives as Potential Anti-inflammatory Agents In Vitro and In Vivo” (J Med Chem, 2021).
The source made the active and inactive calls. The calls are words filed in the database; no cut-off is given here.

What was measured:
[1] = molecular target: T1, Prostaglandin G/H synthase 1 (Ovis aries) (UniProt P05979)
T1 sequence (whole entry): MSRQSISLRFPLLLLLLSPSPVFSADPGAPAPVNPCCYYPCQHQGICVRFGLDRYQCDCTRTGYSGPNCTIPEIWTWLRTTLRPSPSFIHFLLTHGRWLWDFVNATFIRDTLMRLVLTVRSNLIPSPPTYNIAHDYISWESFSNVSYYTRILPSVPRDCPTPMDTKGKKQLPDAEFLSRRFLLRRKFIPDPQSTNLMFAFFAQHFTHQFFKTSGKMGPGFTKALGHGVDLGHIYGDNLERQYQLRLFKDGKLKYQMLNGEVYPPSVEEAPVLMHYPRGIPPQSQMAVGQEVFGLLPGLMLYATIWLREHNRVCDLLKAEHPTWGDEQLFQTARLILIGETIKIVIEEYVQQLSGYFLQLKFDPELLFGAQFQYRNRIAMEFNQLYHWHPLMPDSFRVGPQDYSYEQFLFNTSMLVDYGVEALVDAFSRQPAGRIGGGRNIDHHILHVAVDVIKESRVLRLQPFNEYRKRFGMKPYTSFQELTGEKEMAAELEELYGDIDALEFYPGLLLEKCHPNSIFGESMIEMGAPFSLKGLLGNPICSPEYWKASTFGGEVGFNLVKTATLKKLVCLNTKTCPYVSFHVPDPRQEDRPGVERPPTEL

[2] = AUC (0 to t) in Swiss albino mouse at 10 mg/kg, ip measured upto 24 hrs by LC-MS analysis; type: ADME, organism-based; parameters: route intraperitoneal, dose 10 mg/kg, time <=24; conditions: in vivo
Method in brief: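 Swiss albino mice (25−35 g), either sex, 10 groups of three. 10 mg/kg suspended in 0.1% CMC, given i.p. Ketamine anaesthesia (50 mg/kg i.p.). Jugular vein blood taken at 30, 45, 60 min and 2, 3, 4, 6, 8, 11, 24 h into heparinised tubes, triplicate samples per time point.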

Mus musculus [3] = test: Antiinflammatory activity in Swiss albino mouse model of carrageenan-induced paw edema assessed as reduction in paw thickness at 5 mg/kg, administered 30 mins prior to carrageenan challenge and measured upto 360 mins relative to control; type: functional; parameters: scale not given: the % may be the effect or the level left; conditions: time 390 min, 6.5 h
Method in brief: (§1)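 100 μL freshly prepared 1% carrageenan injected into the subplantar hind paw, with indomethacin (10 mg/kg) or test compound given 30 min before. Dose–response arm used 0.5, 2.5, 5, 10, 20 mg/kg. Six animals per group. Paw thickness (mm) read at 15, 30, 60, 120, 180, 240, 300, 360 min. Result expressed as % decrease versus control.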

[4] = molecular target: T2, Prostaglandin G/H synthase 2 (Homo sapiens) (UniProt P35354)
T2 sequence (whole entry): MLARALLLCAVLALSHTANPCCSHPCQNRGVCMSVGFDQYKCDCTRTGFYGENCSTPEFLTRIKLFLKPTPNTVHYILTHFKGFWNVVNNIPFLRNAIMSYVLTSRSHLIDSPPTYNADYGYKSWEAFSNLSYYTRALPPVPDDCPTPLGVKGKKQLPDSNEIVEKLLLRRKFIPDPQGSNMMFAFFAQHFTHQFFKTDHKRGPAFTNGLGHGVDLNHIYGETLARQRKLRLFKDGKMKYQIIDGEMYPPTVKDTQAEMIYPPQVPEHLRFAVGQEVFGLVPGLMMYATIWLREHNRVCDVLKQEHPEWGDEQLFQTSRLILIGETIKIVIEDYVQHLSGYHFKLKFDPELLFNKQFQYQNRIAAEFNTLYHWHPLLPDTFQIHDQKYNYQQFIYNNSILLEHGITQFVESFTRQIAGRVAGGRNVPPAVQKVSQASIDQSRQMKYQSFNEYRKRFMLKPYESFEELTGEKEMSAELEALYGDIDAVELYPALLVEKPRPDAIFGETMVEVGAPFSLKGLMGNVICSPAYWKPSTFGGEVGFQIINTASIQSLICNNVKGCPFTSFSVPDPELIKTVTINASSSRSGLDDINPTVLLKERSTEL

Glycine max [5] = tested on: Glycine max
Mus musculus [6] = test: Analgesic activity in Swiss albino mouse assessed as inhibition of acetic acid-induced writhing at 5 mg/kg, ip preincubated for 30 mins with L-NIL followed by compound addition for 30 mins prior to acetic acid challenge and measured after 30 mins; type: functional, organism-based; conditions: time 60.0 min
[7] = molecular target: Prostaglandin G/H synthase 1 (Homo sapiens) (UniProt P23219); test: Inhibition of COX1 in human whole blood assessed as reduction in calcium ionophore-stimulated TXB2 production by ELISA; type: tissue-based
Mus musculus [8] = test: Sedative activity in Swiss albino mouse at 300 mg/kg, po after 2 hrs; type: ADME, organism-based; conditions: in vivo
Method in brief: (§2)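 Acute oral toxicity in Swiss albino mice fasted 4 h, three per group, vehicle control group alongside. Single 300 mg/kg oral dose, continuous observation for 4 h, then periodic checks over 14 days.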

[9] = molecular target: T2, Prostaglandin G/H synthase 2 (Homo sapiens); remark: listed apart in the source
Mus musculus [10] = test: Antiinflammatory activity against Swiss albino mouse assessed as reduction in carragenan-induced paw edema at 20 mg/kg treated 30 mins prior to carrageenan challenge and measured upto 360 mins relative to control; type: functional; parameters: scale not given: the % may be the effect or the level left; conditions: time 390 min, 6.5 h
Method in brief: as §1

[11] = molecular target: T3, Prostaglandin G/H synthase 1 (Ovis aries, UniProt P05979); test: Inhibition of ovine COX-1 using arachidonic acid as substrate preincubated for 10 mins followed by substrate addition and measured after 2 mins by EIA
T3 sequence (P05979 whole entry): T1 sequence (whole entry)
Method in brief: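 COX-1 EIA run at 10⁻⁴–10⁻⁸ M in triplicate. Enzyme with heme in reaction buffer plus inhibitor, incubated 10 min at 37 °C. Boiled (3 min) enzyme served as background. Prostaglandin output quantified to give IC50.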

Albumin [12] = molecular target: T4, Albumin (Homo sapiens, UniProt P02768); test: Binding affinity to HSA assessed as change in entropy by isothermal titration calorimetry
Method in brief: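 Isothermal titration calorimetry at 25 °C. Ligand at 100 μM in DMSO:0.1 M Tris buffer (1:9), loaded in the syringe and stirred at 500 rpm. HSA (0.05 g per mL Tris buffer) placed in the sample cell. Forty 1 μL injections at 120 s intervals. Heats corrected with control titrations: ligand into buffer, and buffer into protein. Binding parameters fitted with a single-site model (Q = nΘMtΔHVo).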

Mus musculus [13] = test: Sedative activity in Swiss albino mouse at 300 mg/kg, po after 1 hr; type: ADME, organism-based; conditions: in vivo
Method in brief: as §2

Glycine max [14] = test: Binding affinity to soybean 5-LOX assessed as change in entropy by isothermal titration calorimetry
Method in brief: (§3)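 ITC at 25 °C in 0.1 M Tris buffer. Ligand at 100 μM in DMSO:Tris (1:9) titrated from a syringe stirred at 500 rpm into enzyme in the sample cell, 120 s spacing. 40 × 1 μL injections, except COX-1 at 20 × 2 μL. Buffer-only control titrations were subtracted.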

[15] = molecular target: T2, Prostaglandin G/H synthase 2 (Homo sapiens); remark: listed apart in the source
[16] = molecular target: T1, Prostaglandin G/H synthase 1 (Ovis aries); test: Binding affinity to ovine COX-1 assessed as change in entropy by isothermal titration calorimetry
Method in brief: as §3

Albumin [17] = molecular target: T4, Albumin; test: Binding affinity to HSA assessed as change in enthalpy by isothermal titration calorimetry

T4 sequence (P02768 whole entry): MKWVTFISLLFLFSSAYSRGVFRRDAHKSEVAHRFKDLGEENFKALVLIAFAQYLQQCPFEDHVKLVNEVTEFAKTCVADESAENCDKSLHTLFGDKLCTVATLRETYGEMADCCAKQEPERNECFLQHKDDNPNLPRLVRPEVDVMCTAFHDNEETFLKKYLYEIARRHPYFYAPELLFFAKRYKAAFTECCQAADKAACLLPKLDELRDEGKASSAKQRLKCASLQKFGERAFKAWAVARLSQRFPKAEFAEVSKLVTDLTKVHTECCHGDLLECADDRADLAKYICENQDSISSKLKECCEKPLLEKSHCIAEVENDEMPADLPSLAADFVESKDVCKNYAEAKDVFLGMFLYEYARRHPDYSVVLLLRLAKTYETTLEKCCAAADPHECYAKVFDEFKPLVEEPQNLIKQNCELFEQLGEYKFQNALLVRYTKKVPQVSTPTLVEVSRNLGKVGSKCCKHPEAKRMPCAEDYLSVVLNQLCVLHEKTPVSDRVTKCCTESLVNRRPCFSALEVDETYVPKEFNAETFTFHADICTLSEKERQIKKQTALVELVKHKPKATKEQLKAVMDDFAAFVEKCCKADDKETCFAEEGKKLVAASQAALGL
Prostaglandin G/H synthase 1 (Homo sapiens), sequence (P23219 whole entry): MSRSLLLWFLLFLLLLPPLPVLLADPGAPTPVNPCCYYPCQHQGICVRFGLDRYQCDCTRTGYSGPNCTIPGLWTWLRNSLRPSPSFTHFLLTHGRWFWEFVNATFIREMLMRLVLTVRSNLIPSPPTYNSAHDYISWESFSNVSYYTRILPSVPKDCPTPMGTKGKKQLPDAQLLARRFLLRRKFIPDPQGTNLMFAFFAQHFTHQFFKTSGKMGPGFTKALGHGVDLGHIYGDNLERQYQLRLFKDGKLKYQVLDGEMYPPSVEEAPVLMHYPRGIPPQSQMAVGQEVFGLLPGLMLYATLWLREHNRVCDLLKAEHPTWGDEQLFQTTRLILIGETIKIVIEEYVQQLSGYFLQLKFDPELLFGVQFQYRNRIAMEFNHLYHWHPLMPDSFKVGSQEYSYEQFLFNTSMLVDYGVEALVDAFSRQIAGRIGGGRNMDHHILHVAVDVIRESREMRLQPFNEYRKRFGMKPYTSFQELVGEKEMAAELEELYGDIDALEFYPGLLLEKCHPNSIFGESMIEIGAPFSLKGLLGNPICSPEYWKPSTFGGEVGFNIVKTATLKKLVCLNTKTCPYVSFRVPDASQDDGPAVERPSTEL

**Q.** What does the source list for `O=C(O)Cn1nncc1CO[C@@H](C(=O)O)[C@@H](OCc1cnnn1CC(=O)O)C(=O)O`?
**A.** deltaH [1]: -600 kcal/mol; AUC(0-t) at 24 h [2]: 241 µg·h/mL; Activity (Mus musculus [3]): 33%; Ka [4]: 6.07 10^5/M; Ka (Glycine max [5]): 1.33 10^5/M; Activity (Mus musculus [6]): Active; Activity [7]: 1.6 ng/mL; Activity (Mus musculus [8]): Non-Toxic; deltaG [9]: -7.88 kcal/mol; Activity (Mus musculus [10]): 38.5%; IC50 [11]: 300 nM; TdeltaS (Albumin [12]): -258 kcal/mol; Activity (Mus musculus [13]): Toxic; TdeltaS (Glycine max [14]): -2.99 kcal/mol; deltaH [15]: -10.5 kcal/mol; TdeltaS [16]: -595 kcal/mol; deltaH (Albumin [17]): -264 kcal/mol
